# Screening results: PubChem BioAssay, several laboratories
# p47phox inh: inhibitors of human p47phox binding. 220,000 compounds, 0.53% hits. AID 1274. P14598. p47phox/p22phox peptide binding, fluorescence polarization, 2 h. inhibition, % at 24.7 µM;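 active means inhibition above about 30%, limit read from the data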;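 further: 0% = p47phox with labelled peptide and 100% = labelled peptide alone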
# Tb hexokinase: T. brucei hexokinase 1 inhibition; recombinant TbHK1, G6PDH-coupled NADH A340; 220,000 compounds, 0.11% hits; AID 1430; inhibition, % at 10 µM;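 active means inhibition of 50% or more in the single-dose primary screen; inactive means inhibition below 50%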
# Mdm2 ligase inh: Mdm2 E3 ligase (human) inhibition; cell-based MDM2 ubiquitination luciferase reporter, 2 h; 0 = plate control, 100 = twice control, blank-subtracted; signal enhancement, % at 5 µM; 210,000 compounds, 0.11% hits; AID 1230;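 active means signal enhancement of 30% or more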;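 further: luminescence tracks abundance of the self-degrading MDM2-luciferase fusion protein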
# Target sequence (Q00987 whole entry, looked up, the tested form may be a part): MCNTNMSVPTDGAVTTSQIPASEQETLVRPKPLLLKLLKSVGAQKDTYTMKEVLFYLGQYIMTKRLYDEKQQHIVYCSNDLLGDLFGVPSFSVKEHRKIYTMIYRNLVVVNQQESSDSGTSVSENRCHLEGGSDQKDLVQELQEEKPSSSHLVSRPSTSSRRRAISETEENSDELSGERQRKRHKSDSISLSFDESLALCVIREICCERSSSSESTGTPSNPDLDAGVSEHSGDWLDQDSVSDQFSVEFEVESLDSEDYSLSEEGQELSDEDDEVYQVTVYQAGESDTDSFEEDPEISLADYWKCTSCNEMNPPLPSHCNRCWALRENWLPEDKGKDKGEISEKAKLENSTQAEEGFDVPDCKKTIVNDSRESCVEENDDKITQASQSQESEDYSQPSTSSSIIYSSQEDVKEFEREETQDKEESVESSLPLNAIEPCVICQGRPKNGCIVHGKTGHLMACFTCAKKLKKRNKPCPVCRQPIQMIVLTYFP
#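 Buffer or medium: Cells held in DMEM | Assay system: Stable mammalian line carrying autodegrading MDM2–luciferase fusion reporter | Quantity: 2000 cells/well | Times: 4 h settle plus 2 h compound, 37 °C | Doses: One concentration, 5 µM, with 0.2% DMSO | Technique: Luminescence with SteadyLite reagent, 15 min at room temperature | Benchmarks: Plate controls and plate blanks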
# Rad51 HR inh: blocks human Rad51 in homologous recombination. Q06609. hRad51 DNA strand exchange, fluorescence dequenching. inhibition, % at 10 µM. 200,000 compounds, 0.085% hits. AID 1385;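 active means inhibition above 40% at the single screening dose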;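 further: 0% = DMSO control wells and 100% = blanks with heterologous ssDNA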
#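 Test system: preformed human Rad51 ssDNA filaments; also added: Donor/quencher-labelled 47-bp dsDNA substrate; doses: 10 µM final, single point; times: 37 °C 15-min filament assembly, 30-min compound preincubation, 15-min exchange; detection: FRET fluorescence dequenching, excitation 485 nm, emission 520 nm; read-out basis: Fluorescence-based percent inhibition, control- and blank-normalised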
# Active calls of the source: *; i = inactive; . = not tested or not shown. The list is not random: actives were taken first. Their share in the collection is about 0.75%.
SMILES,p47phox inh,Tb hexokinase,Mdm2 ligase inh,Rad51 HR inh
Cc1oc(-c2ccc(Cl)cc2)nc1CN1CCC(C(=O)N2CCc3ccccc3C2)CC1,45*,-17,-6,.
CCOC(=O)c1c(C)c(C(=O)NCc2ccccn2)c(C)n1C,-13,-1,8,6
COc1ccc(N2C(=O)CCC(C(=O)NCc3cccnc3)C2c2ccc(OC)c(OC)c2)cc1 (stereo not drawn),200*,-2,-9,-3
O=c1oc2ccccc2c2oc3cc(O)c(O)cc3c12,-34,-29,-16,.
NS(=O)(=O)c1ccc(Oc2ccc(S(N)(=O)=O)cc2)cc1,-2,8,-3,-4
CC(C)c1ccc(NC(=O)N2CCCC2C(=O)Nc2ccc(-n3cnnn3)cc2)cc1 (stereo not drawn),0,-3,-5,23
O=S(=O)(NCc1ccccc1)c1ccc(Br)c2nsnc12,4,-17,-8,14
COc1ccccc1OCC(=O)Nc1cc(S(=O)(=O)N2CCCCC2)ccc1N1CCCCC1,-71,14,78*,8
C=CS(=O)(=O)c1ccc(Oc2ccc(S(=O)(=O)C=C)cc2)cc1,-2,-7,64*,.
COc1cccc2cc(C(C)=O)c(=O)oc12,-8,-17,-6,-5
Cc1cccc(N2CCN(C(=O)C3CCN(S(=O)(=O)N4CCOCC4)CC3)CC2C)c1 (stereo not drawn),-6,-2,-4,29
CCn1c(SCC(=O)N(Cc2ccccc2)C2CCS(=O)(=O)C2)nc2ccccc2c1=O (stereo not drawn),1,-17,-7,2
COc1ccc(CCNC(=O)CSc2nnc(NC(C)=O)s2)cc1OC,-2,3,11,19
CCCCN(C)S(=O)(=O)c1ccc(C(=O)N(CCN(C)C)c2nc3ccc(C)cc3s2)cc1,-2,2,-8,7
OCc1cccnc1,.,.,.,-6
COc1ccc(Cc2nc(C(=O)NCc3ccccc3OC)cs2)cc1,31*,8,-11,8
Oc1[nH]c(=S)sc1/C=C1\C(c2ccccc2)=Nc2ccccc21,32*,-6,-7,-69
CCOc1ccc(-c2cc(CCCC(=O)NCc3ccco3)no2)cc1,33*,1,-9,-8
CCOc1ccc2[nH]c(=O)c(CN(CC3COCCO3)C(=O)c3ccc(C)cc3)cc2c1 (stereo not drawn),-6,-15,2,-8
CCOC(=O)c1ccccc1NC(=O)COC(=O)c1ccc(C)c(S(=O)(=O)N2CCOCC2)c1,93*,-7,-13,-15
COC(=O)c1cc2c(C)c(C)c3ccccn3c-2c1C(=O)OC,-32,-36,-15,-7
CCc1ccccc1N1CSC2=C(C#N)C(c3cc(OC)c(OC)cc3OC)CC(=O)N2C1 (stereo not drawn),31*,-12,-19,-8
CCCCN(CC)S(=O)(=O)c1ccc(C(=O)N(CCCN(C)C)c2nc3cc(C)cc(C)c3s2)cc1,36*,14,-6,-5
O=C(Nc1ccc(Br)cn1)c1cccc(-c2cc3ccccc3oc2=O)c1,37*,2,-12,6
CCOc1ccc(NC(=O)CN2C(=O)/C(=C3\SC(=S)N(C4CCS(=O)(=O)C4)C3=O)c3ccccc32)cc1 (stereo not drawn),63*,29,.,-2
SMILES,p47phox inh,Tb hexokinase,Mdm2 ligase inh,Rad51 HR inh
O=C(N/N=C1/C(=O)c2cccc3cccc1c23)c1ccc(Cl)cc1,48*,-19,-7,1
COc1ccc(/C=N/NC(=O)CN(C2=NS(=O)(=O)c3ccccc32)c2ccccc2)cc1,31*,1,-7,5
O=C(Oc1ccc(-c2cnc3ccccc3n2)cc1)c1cc([N+](=O)[O-])ccc1Cl,35*,-5,-4,-1
COCCCNC(=O)C1CCC(CNS(=O)(=O)c2ccc(C)cc2)CC1 (stereo not drawn),0,6,-3,3
O=C(NCCN1CCOCC1)c1csc2c1CCCC2,71*,3,-15,-1
N#CC(=C=[N-])c1nc2ccccc2nc1-[n+]1cccc(NC(=O)c2ccc(F)cc2)c1,21,-11,0,2
CCCc1nnc(NC(=O)OCC)s1,.,4,-15,.
Cc1ccc2[nH]c3c(c2c1)CN(C(=O)CN1CCN(c2cccc(C)c2C)CC1)CC3,-20,-11,-10,1
COc1ccc(S(N)(=O)=O)cc1C(N)=O,-3,5,16,-29
Cc1ccc(S(=O)(=O)O/N=C2\CCCc3ccccc32)cc1,46*,1,-2,3
COc1ccc([N+](=O)[O-])cc1NC(=O)c1cccs1,4,-6,-8,-13
Cc1[nH]n(-c2ccccc2)c(=S)c1C=Nc1ccc([N+](=O)[O-])cc1,87*,-23,-12,15
COc1ccc(OC)c(-c2cc(C(=O)NCc3ccc(Cl)cc3)no2)c1,-9,-2,-8,7
O=c1/c(=C\c2cc([N+](=O)[O-])cc([N+](=O)[O-])c2O)sc2nc3ccccc3n12,-76,60*,-9,i
O=C(COc1ccccc1)Nc1ncccn1,5,-5,35*,0
CC(C)(CO)NCc1ccc(Br)cc1,-13,2,-12,43*
CSc1cccc(NC(=O)CCC(=O)O)c1,71*,-1,4,5
Cc1ccccc1/C=N/Nc1ccnc2cc(Cl)ccc12,-1,-2,-3,-1
CC(=O)Nc1ccc(C(=O)N(C)c2ccccc2)cc1,-2,1,-6,-2
O=C(O)c1ccccc1C(=O)NCCc1c(C(=O)O)[nH]c2ccc(Cl)cc12,0,-8,-12,.
COc1ccc(C(=O)NCC(=O)OCC(=O)N2CCc3ccccc32)cc1,7,-1,-10,1
O=c1cc(-c2ccccc2Cl)oc2ccc([N+](=O)[O-])c(O)c12,-7,3,.,60*
CCOc1ccc(N(CC(=O)N2CCN(c3ccccc3)CC2)S(=O)(=O)c2c(C)noc2C)cc1,43*,-8,-8,7
Cc1ccc(-c2ccc(=O)n(CC(=O)NCc3ccc(F)cc3)n2)cc1,-8,-1,-1,50*
CC1(C)Oc2ccc(C#N)cc2[C@@H](N2CCCC2=O)[C@@H]1O,-7,1,.,5
Cc1noc(C)c1COC(=O)c1ccc(N(C)C)cc1,-11,-9,-3,29
Cc1oc(-c2ccc(Cl)cc2)nc1CN1CCC(C(=O)N2CCN(Cc3ccccc3)CC2)CC1,1,-20,-18,.
COC(=O)C1CCN(C2CC(=O)N(c3cc(C)cc(C)c3)C2=O)CC1 (stereo not drawn),-2,-1,-10,-16
